Measured values reported in ChEMBL document CHEMBL1914448, “Proteolytically stable cancer targeting peptides with high affinity for breast cancer cells” (J Med Chem, 2011).
Activity calls are given as the source filed them. Peptide text beside a SMILES is read from it.

Legend:
[1] = Cytotoxicity against human MDA-MB-435 cells assessed as cell viability up to 100 uM by MTT assay; type: cell-based; conditions: read-out: Activity
Outline: (§1)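 MDA-MB-435 cells seeded at 1 × 10^4 cells/well in serum-free RPMI with antibiotics, 37 °C, 5% CO2; after 24 h, peptides (1−100 μM, made up in sterile water) added for 48 h; doxorubicin positive control, untreated negative control. MTT (5 mg/mL medium) 3.5 h, formazan dissolved in DMSO, A570 with 650 nm reference. Viability = absorbance treated/untreated; triplicate, mean.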

HUVEC [2] = test: Drug uptake in human HUVEC cells at 10 '-5 mol/L after 30 mins by confocal microscopy; type: ADME, cell-based; conditions: 0.5 h, 10 µM
Outline: (§2)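 MDA-MB-435 or HUVEC cells (50,000) grown on coverslips for 24 h at 37 °C, then exposed to FITC-labelled peptide at 10−5 mol/L in serum-free medium for 30 min at 37 °C. Cells washed, fixed on ice in 2% formaldehyde for 20 min, nuclei stained with DAPI. Imaged by fluorescence microscopy (20×); the same samples were taken to confocal optical sectioning (40× oil) to confirm internalization.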

MDA-MB-231 [3] = test: Drug uptake in human MDA-MB-231 cells assessed as increase in fluorescently labeled cells at 10 '-5 mol/L after 30 mins by FACS analysis relative to WNleEAAYQRFL peptide; type: ADME, cell-based; conditions: mda-mb-231, 0.5 h, 10 µM
Outline: (§3)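 Cells grown to 80% confluence, trypsinized, seeded at 10^6 per well for 24 h at 37 °C, then exposed to FITC-labeled peptides at 10−5 mol/L in serum-free medium for 30 min at 37 °C. Washed three times with PBS, trypsinized to strip surface-bound peptide, analyzed by flow cytometry. Untreated-cell autofluorescence set the cutoff for labeled cells. Repeated 2−3 times.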

MDA-MB-435 [4] = test: Drug uptake in human MDA-MB-435 cells at 10 '-5 mol/L after 30 mins by confocal microscopy; type: ADME, cell-based; conditions: mda-mb-435, 0.5 h, 10 µM; outline: as §2
MCF7 [5] = test: Drug uptake in human MCF7 cells assessed as increase in fluorescently labeled cells at 10 '-5 mol/L after 30 mins by FACS analysis relative to WNleEAAYQRFL peptide; type: ADME, cell-based; conditions: mcf7, 0.5 h, 10 µM; outline: as §3
HUVEC [6] = test: Drug uptake in human HUVEC cells assessed as increase in fluorescently labeled cells after 30 mins by FACS analysis relative to untreated control; type: ADME, cell-based; conditions: 0.5 h; outline: as §3
MCF-10A = test: Drug uptake by human MCF10A cells assessed as increase in fluorescently labeled cells after 30 mins by FACS analysis relative to untreated control; type: ADME, cell-based; conditions: 0.5 h; outline: as §3
Homo sapiens = species: Homo sapiens; test: Binding affinity to human MDA-MB-435 cell membrane at 10 '-5 mol/L after 30 mins by fluorescence microscopy; outline: as §2
Serum [7] = test: Proteolytic stability in human serum assessed as compound degradation from 0.5 to 24 hrs by RP-HPLC analysis; type: ADME, cell-free
Outline: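 25% human serum in RPMI, equilibrated at 37 °C, with peptide added from a 1 mM aqueous stock. Aliquots taken at 0, 0.5, 1, 5 and 24 h, proteins precipitated with methanol at 4 °C and spun down. Supernatant run on C18 RP-HPLC with a 12−100% IPA/water gradient, detection at 214 nm. Peaks quantified by area; identity checked by MALDI-TOF.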

MDA-MB-435 [8] = test: Drug uptake in human MDA-MB-435 cells assessed as internalization at 10 '-5 mol/L after 30 mins by fluorescence microscopy; type: ADME, cell-based; conditions: mda-mb-435, 0.5 h, 10 µM
Outline: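 MDA-MB-435 cells (50 000) grown on coverslips for 24 h at 37 °C, then given FITC-labeled peptide at 10−5 mol/L in serum-free medium for 30 min at 37 °C. Washed, fixed on ice with 2% formaldehyde for 20 min, nuclei stained with DAPI. Imaged by fluorescence microscopy at 20×; internalization confirmed by confocal optical sectioning, 40× oil lens, 1.64 μm steps.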

MDA-MB-435 [9] = test: Drug uptake in human MDA-MB-435 cells assessed as increase in fluorescently labeled cells at 10 '-5 mol/L after 30 mins by FACS analysis relative to WNleEAAYQRFL peptide; type: ADME, cell-based; conditions: mda-mb-435, 0.5 h, 10 µM; outline: as §3
Liver [10] = test: Proteolytic stability in CD1 mouse liver homogenate up to 48 hrs by RP-HPLC analysis; type: ADME, tissue-based; conditions: tissue homogenate
Outline: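 Homogenate prepared from male CD-1 mouse liver in ice-cold HEPES pH 7.4, centrifuged, and its protein set by BCA. Peptide stock (1 mM in 5% ACN/water) diluted into homogenate plus RPMI pH 7.4 (2.94 mg protein total), shaken at 37 °C up to 48 h. Timed aliquots analyzed by RP-HPLC.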

MDA-MB-435 [11] = test: Growth inhibition of human MDA-MB-435 cells at 15 uM by MTT assay; type: functional, cell-based; outline: as §1
MDA-MB-231 [12] = test: Drug uptake in human MDA-MB-231 cells assessed as increase in fluorescently labeled cells at 10 '-5 mol/L after 30 mins by FACS analysis relative to untreated control; type: ADME, cell-based; conditions: mda-mb-231, 0.5 h, 10 µM
Outline: (§4)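 Cells grown to 80% confluence, trypsinized, seeded at 10^6 per well and cultured 24 h. They were then exposed to FITC-peptide at 10−5 mol/L in serum-free medium for 30 min at 37 °C, washed, and trypsinized to strip surface-bound peptide. Read by flow cytometry as percent cells above the autofluorescence cutoff of untreated cells. Repeated 2−3 times.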

MDA-MB-435 [13] = test: Drug uptake in human MDA-MB-435 cells assessed as increase in fluorescently labeled cells at 10 '-5 mol/L after 30 mins by FACS analysis relative to untreated control; type: ADME, cell-based; conditions: mda-mb-435, 0.5 h, 10 µM; outline: as §4
MCF7 [14] = test: Drug uptake in human MCF7 cells assessed as increase in fluorescently labeled cells at 10 '-5 mol/L after 30 mins by FACS analysis relative to untreated control; type: ADME, cell-based; conditions: mcf7, 0.5 h, 10 µM; outline: as §4
MDA-MB-435 [15] = test: Binding affinity to human MDA-MB-435 cells assessed as decrease in fluorescence after 30 mins by FACS analysis in the presence of unlabelled compound; type: functional, cell-based
Outline: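 Competition assay by flow cytometry in MDA-MB-435 cells. FITC-labelled peptide at 10−5 mol/L was co-incubated with a 50-fold excess of the same unlabelled peptide for 30 min at 37 °C. Cells washed with ice-cold PBS, then FACS as in the uptake assay. Repeated 2−3 times.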

Liver [16] = test: Proteolytic stability in CD1 mouse liver homogenate after 15 mins by RP-HPLC analysis; type: ADME, tissue-based; conditions: tissue homogenate, 0.25 h
Outline: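 Liver homogenate from male CD-1 mice, made in ice-cold HEPES pH 7.4 and centrifuged; supernatant adjusted to 14.7 mg/mL protein. Peptide added from a 1 mM stock in 5% ACN/water (100 μL) to 200 μL homogenate plus 700 μL RPMI, pH 7.4 (2.94 mg protein). Incubated at 37 °C with shaking, sampled at intervals, and analysed by RP-HPLC.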

Serum [17] = test: Proteolytic stability in human serum assessed as compound degradation after 30 mins by RP-HPLC analysis; type: ADME, cell-free; conditions: 0.5 h
Outline: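 Final mix of 25% human serum in RPMI, equilibrated at 37 °C for 15 min. Peptide added from a 1 mM water stock (100 μL into 1 mL total). Aliquots taken at 0, 0.5, 1, 5 and 24 h and quenched in methanol; serum proteins pelleted. Supernatant analysed by RP-HPLC (12–100% IPA/water, 214 nm); peaks integrated, with fragments identified by MALDI-TOF.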

MDA-MB-435 [18] = test: Binding affinity to human MDA-MB-435 cells by CyQuant GR fluorescent dye-based assay; type: functional, cell-based

Molecule | viability [1] [%] | Drug uptake (HUVEC [2]) | fold change (FC) (MDA-MB-231 [3]) | Drug uptake (MDA-MB-435 [4]) | fold change (FC) (MCF7 [5]) | Drug uptake (HUVEC [6]) [%] | Drug uptake (MCF-10A) [%] | Activity (Homo sapiens) | Stability (Serum [7]) | Drug uptake (MDA-MB-435 [8]) | fold change (FC) (MDA-MB-435 [9]) | Stability (Liver [10]) | growth inhibition (GI) (MDA-MB-435 [11]) | Drug uptake (MDA-MB-231 [12]) [%] | Drug uptake (MDA-MB-435 [13]) [%] | Drug uptake (MCF7 [14]) [%] | Activity (MDA-MB-435 [15]) | Stability (Liver [16]) | Stability (Serum [17]) | Kd (MDA-MB-435 [18]) [µM]
CCCC[C@H](NC(=O)C[C@H](N)C(=O)NCc1cccc2ccccc12)C(=O)N[C@@H](CCC(=O)O)C(=O)N[C@@H](CC(=O)N[C@@H](C)C(=O)N[C@@H](Cc1ccc(O)cc1)C(=O)N[C@@H](CCC(N)=O)C(=O)N[C@@H](CC(=O)N[C@@H](Cc1ccccc1)C(=O)N[C@@H](CC(C)C)C(=O)O)C(=O)NCCCCN)C(=O)NC | > 98 | Not Active | 3 | Active | 3 | 30 | 50 | Active | Stable | Active | 3 | Stable | – | – | – | – | – | – | – | –
CCCC[C@H](NC(=O)C[C@H](N)C(=O)NCc1cccc2ccccc12)C(=O)N[C@@H](CCC(=O)O)C(=O)N[C@@H](C)C(=O)N[C@@H](CC(=O)N[C@@H](Cc1ccc(O)cc1)C(=O)N[C@@H](CCC(N)=O)C(=O)N[C@@H](CC(=O)N[C@@H](Cc1ccccc1)C(=O)N[C@@H](CC(C)C)C(=O)O)C(=O)NCCCCN)C(=O)NC | > 98 | – | 3 | – | 3 | 35 | 55 | – | Stable | – | 3 | Stable | – | – | – | – | – | – | – | –
COc1cccc2c1C(=O)c1c(O)c3c(c(O)c1C2=O)C[C@@](O)(C(=O)CO)C[C@@H]3O[C@H]1C[C@H](N)[C@H](O)[C@H](C)O1 | – | – | – | – | – | – | – | – | – | – | – | – | Active | – | – | – | – | – | – | –
CCCC[C@@H](NC(=O)[C@@H](N)Cc1c[nH]c2ccccc12)C(=O)N[C@@H](CCC(=O)O)C(=O)N[C@@H](C)C(=O)N[C@@H](C)C(=O)N[C@@H](Cc1ccc(O)cc1)C(=O)N[C@@H](CCC(N)=O)C(=O)N[C@H](CCCNC(=N)N)C(=O)N[C@@H](Cc1ccccc1)C(=O)N[C@@H](CC(C)C)C(=O)O (HELM PEPTIDE1{W.[CCCC[C@@H](N[*:1])C(=O)[*:2]].E.A.A.Y.Q.[dR].F.L}$$$$V2.0) | > 98 | Not Active | 3.5 | Active | 3.5 | 12 | 36 | Active | Stable | – | 3.5 | Stable | – | 45 | 35 | 68 | inactive | – | – | –
CCCC[C@H](NC(=O)[C@@H](N)Cc1c[nH]c2ccccc12)C(=O)N[C@@H](CCC(=O)O)C(=O)N[C@@H](C)C(=O)N[C@@H](C)C(=O)N[C@@H](Cc1ccc(O)cc1)C(=O)N[C@@H](CCC(N)=O)C(=O)N[C@@H](CCCNC(=N)N)C(=O)N[C@@H](Cc1ccccc1)C(=O)N[C@@H](CC(C)C)C(=O)O (HELM PEPTIDE1{W.[Nle].E.A.A.Y.Q.R.F.L}$$$$V2.0) | – | – | – | – | – | – | – | – | – | – | – | – | – | 16 | 10 | 22 | – | Unstable | Unstable | 42
H-WEEAAYQRFL-OH | – | – | – | – | – | – | – | – | – | – | – | – | – | 33 | 14 | 60 | – | – | – | –
